Data taken from ChEMBL document CHEMBL3232875, “Prenylated benzoylphloroglucinols and xanthones from the leaves of Garcinia oblongifolia with antienteroviral activity” (J Nat Prod, 2014).

Legend:
[1] = Antiviral activity against Enterovirus 71 BrCr infected in African green monkey Vero cells assessed as inhibition of virus-induced cytopathic effect after 4 days by MTT assay; type: functional, cell-based, Human enterovirus 71 (strain BRCR)
How it was run: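 EV71 strain BrCr grown in Vero cells kept in DMEM with 2% FBS; titer by TCID50 end-point dilution. Vero cells inoculated with 100 × TCID50 virus plus serially diluted compounds (DMSO stocks); ribavirin positive control. After four days, morphology checked by light microscopy and viability by MTT to give CPE inhibition rate; IC50 by Forecast function. Mean ± SD, three independent assays, quadruplicate per concentration.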

[2] = Selectivity index, ratio of CC50 for African green monkey Vero cells to IC50 for Enterovirus 71 BrCr; type: functional
How it was run: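 SI computed as CC50 (Vero, 4-day MTT) divided by IC50 (EV71 BrCr CPE inhibition, 100 × TCID50, 4-day MTT) for each compound.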

[3] = Cytotoxicity against African green monkey Vero cells after 4 days by MTT assay; type: cell-based; conditions: chlorocebus sabaeus
How it was run: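 Vero cells treated or untreated with serially diluted compounds (100 mM DMSO stocks) for four days, viability read by MTT; CC50 calculated by Forecast function. Mean ± SD of three independent assays, each concentration in quadruplicate.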

[4] = Enterovirus A, Vero, 96 h, read-out: IC50

Structure (SMILES)	IC50 ([1]; vero)	other results
CC(C)=CC[C@@]12C[C@@H](C)C(C)(C)[C@@H](C(=O)C(C(=O)c3ccccc3)=C1O)C2=O	Not Active	–
C=C(CCC=C(C)C)C(=O)C[C@H]1C[C@@]2(CC=C(C)C)C(=O)[C@H](C(=O)C(C(=O)c3ccccc3)=C2O)C1(C)C	Not Active	–
NC(=O)c1ncn([C@@H]2O[C@H](CO)[C@@H](O)[C@H]2O)n1 [RIBAVIRIN]	–	Ratio CC50/IC50 [2]: >4; CC50 at 96 h [3]: > 1000 µM; IC50 [1, 4]: 253 µM
CC(=O)C[C@@H]1[C@@H]2C[C@]3(CC=C(C)C)C(=O)[C@@]1(C(=O)c1ccc(O)c(O)c1)C(=O)[C@@](CC=C(C)C)(C3=O)C2(C)C	Not Active	–
CC(C)=CCC/C(C)=C/C[C@H]1C[C@@]2(CC=C(C)C)C(=O)[C@](CC=C(C)C)(C(=O)C(C(=O)c3cccc(O)c3)=C2O)C1(C)C	Not Active	–
CC(C)=CCC/C(C)=C/C[C@H]1C[C@@]23C[C@@H](C(C)(C)O)OC2=C(C(=O)c2ccccc2)C(=O)[C@H](C3=O)C1(C)C	Not Active	–
CC(C)=CCC/C(C)=C/C[C@@H]1C[C@@]2(CC=C(C)C)C(=O)C(OC(=O)c3ccccc3)=C(O)[C@H](C2=O)C1(C)C	–	Ratio CC50/IC50 [2]: 2.4; CC50 at 96 h [3]: 37.8 µM; IC50 [1, 4]: 16.1 µM
COc1cc(O)c2c(=O)c3c(O)cc(O)c(OC)c3oc2c1	Not Active	–
CC(C)=CCC/C(C)=C/C[C@@H]1C[C@@]2(CC=C(C)C)C(=O)[C@H](C(=O)C(C(=O)c3ccccc3)=C2O)C1(C)C	Not Active	–
C=C(C)[C@H](O)CC/C(C)=C/C[C@H]1C[C@@]2(CC=C(C)C)C(=O)[C@](CC=C(C)C)(C(=O)C(C(=O)c3ccc(O)c(O)c3)=C2O)C1(C)C	Not Active	–
COc1cc(O)c2c(=O)c3cc(CC=C(C)C)c(O)c(O)c3oc2c1C/C=C(\C)CCC=C(C)C	Not Active	–
CC(C)=CCC/C(C)=C/C[C@@H]1C[C@]2(CC=C(C)C)C(=O)[C@@](CC=C(C)C)(C(=O)C(C(=O)c3ccc(O)c(O)c3)=C2O)[C@@]1(C)CCC=C(C)C [OBLONGIFOLIN C]	Not Active	–
CC(=O)C[C@H]1[C@@H]2C[C@]3(CC=C(C)C)C(=O)[C@@]1(C(=O)c1ccccc1)C(=O)[C@@](CC=C(C)C)(C3=O)C2(C)C	–	Ratio CC50/IC50 [2]: 1.5; CC50 at 96 h [3]: 47 µM; IC50 [1, 4]: 31.1 µM
CC(C)=CCC/C(C)=C/C[C@H]1C[C@@]23C[C@H](O)C(C)(C)OC2=C(C(=O)c2ccccc2)C(=O)[C@H](C3=O)C1(C)C	Not Active	–
C=C(C)C(=O)CC/C(C)=C/C[C@@H]1C[C@@]2(CC=C(C)C)C(=O)[C@H](C(=O)C(C(=O)c3ccccc3)=C2O)C1(C)C	Not Active	–
COc1c(CC=C(C)C)c(O)c2c(=O)c3ccc(O)c(O)c3oc2c1CC=C(C)C [DULXANTHONE B]	Not Active	–
C=C(C)[C@@H](O)CC/C(C)=C/C[C@@H]1C[C@@]2(CC=C(C)C)C(=O)[C@H](C(=O)C(C(=O)c3ccccc3)=C2O)C1(C)C	Not Active	–
